Data taken from PMC2842983 (Journal of medicinal chemistry, 2010).
“Also recorded” adds a separate entry of the source.

Key:
FGFR1 kinase [1] = target: T1, FGFR1 kinase (Homo sapiens, UniProt P11362); details: cited from earlier work; for IC50: read-out: IC50 for FGFR1 kinase activity
PDGFR = details: cited from earlier work
insulin receptor (InsR) = details: cited from earlier work
EGFR [2] = target: T2, EGFR (Homo sapiens, UniProt P00533); details: cited from earlier work
[3] = tested on: Src, InsR, EGFR, PDGFR, and several other kinases; details: cited from earlier work
FGFR1 kinase [4] = target: T1, FGFR1 kinase; test: ALPHAScreen assay, inhibition of FGFR1 kinase; assay type: biochemical; details: na = not active in the assay
EGFR [5] = target: T2, EGFR; test: ALPHAScreen kinase assay, EGFR; assay type: biochemical
How it was run: (§1)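 Recombinant kinase was sourced commercially. In the AlphaScreen format, kinase, biotinylated peptide, ATP and test compound were combined across 10 wells, typically spanning 0.01 µM to 250 µM compound. Phosphorylation ran for 30 minutes and was stopped with EDTA. Phosphopeptide was detected with anti-phosphotyrosine acceptor beads and streptavidin donor beads, and IC50 was derived from the concentration series.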

InsR = InsR (Homo sapiens, UniProt P06213); test: ALPHAScreen kinase assay, InsR; assay type: biochemical; details: kinase from Millipore, na = not active
Sequence of InsR (P06213 28-1382, species assumed): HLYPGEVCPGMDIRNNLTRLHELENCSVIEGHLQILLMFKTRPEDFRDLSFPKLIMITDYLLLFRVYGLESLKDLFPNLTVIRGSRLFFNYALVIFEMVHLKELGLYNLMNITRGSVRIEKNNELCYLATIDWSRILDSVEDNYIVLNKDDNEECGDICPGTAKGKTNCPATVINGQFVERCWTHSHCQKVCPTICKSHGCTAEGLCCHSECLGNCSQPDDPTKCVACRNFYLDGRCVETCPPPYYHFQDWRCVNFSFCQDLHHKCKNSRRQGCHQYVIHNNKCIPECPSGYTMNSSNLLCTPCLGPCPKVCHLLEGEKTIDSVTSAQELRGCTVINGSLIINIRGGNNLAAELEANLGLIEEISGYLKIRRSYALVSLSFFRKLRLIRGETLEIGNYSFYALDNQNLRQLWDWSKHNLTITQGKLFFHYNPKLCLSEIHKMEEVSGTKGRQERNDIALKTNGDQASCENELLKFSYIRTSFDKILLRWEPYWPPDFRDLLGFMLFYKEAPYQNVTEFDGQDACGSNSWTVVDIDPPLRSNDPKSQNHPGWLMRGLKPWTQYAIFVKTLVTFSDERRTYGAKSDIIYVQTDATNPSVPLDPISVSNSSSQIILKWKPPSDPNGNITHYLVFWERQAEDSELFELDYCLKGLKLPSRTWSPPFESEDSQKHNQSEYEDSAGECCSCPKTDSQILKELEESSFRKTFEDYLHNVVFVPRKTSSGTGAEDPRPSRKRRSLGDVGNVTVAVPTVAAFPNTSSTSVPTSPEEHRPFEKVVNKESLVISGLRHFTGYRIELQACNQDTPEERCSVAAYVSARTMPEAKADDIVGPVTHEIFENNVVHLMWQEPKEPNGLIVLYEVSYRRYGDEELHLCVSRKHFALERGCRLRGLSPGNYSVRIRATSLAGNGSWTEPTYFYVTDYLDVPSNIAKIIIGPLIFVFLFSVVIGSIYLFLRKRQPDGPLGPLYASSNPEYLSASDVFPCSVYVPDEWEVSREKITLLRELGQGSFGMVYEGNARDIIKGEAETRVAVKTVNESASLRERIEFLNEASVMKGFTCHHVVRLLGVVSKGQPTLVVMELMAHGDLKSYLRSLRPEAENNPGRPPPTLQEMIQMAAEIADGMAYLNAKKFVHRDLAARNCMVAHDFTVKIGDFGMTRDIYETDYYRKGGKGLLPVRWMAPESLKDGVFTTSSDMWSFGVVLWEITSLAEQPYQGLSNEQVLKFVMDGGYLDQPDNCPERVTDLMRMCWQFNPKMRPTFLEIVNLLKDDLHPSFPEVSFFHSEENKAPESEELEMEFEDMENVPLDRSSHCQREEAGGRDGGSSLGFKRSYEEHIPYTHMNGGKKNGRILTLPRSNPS
How it was run: as §1

T1 sequence (P11362 478-767 limits assumed): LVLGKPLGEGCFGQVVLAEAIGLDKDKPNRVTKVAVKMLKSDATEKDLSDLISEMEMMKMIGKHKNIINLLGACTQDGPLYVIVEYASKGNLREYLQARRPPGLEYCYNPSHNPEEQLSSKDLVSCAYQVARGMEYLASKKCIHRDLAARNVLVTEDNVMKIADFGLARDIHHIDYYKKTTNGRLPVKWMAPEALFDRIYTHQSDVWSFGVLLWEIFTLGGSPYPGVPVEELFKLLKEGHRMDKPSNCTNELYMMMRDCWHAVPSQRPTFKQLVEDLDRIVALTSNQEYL
T2 sequence (P00533 25-1210, species assumed): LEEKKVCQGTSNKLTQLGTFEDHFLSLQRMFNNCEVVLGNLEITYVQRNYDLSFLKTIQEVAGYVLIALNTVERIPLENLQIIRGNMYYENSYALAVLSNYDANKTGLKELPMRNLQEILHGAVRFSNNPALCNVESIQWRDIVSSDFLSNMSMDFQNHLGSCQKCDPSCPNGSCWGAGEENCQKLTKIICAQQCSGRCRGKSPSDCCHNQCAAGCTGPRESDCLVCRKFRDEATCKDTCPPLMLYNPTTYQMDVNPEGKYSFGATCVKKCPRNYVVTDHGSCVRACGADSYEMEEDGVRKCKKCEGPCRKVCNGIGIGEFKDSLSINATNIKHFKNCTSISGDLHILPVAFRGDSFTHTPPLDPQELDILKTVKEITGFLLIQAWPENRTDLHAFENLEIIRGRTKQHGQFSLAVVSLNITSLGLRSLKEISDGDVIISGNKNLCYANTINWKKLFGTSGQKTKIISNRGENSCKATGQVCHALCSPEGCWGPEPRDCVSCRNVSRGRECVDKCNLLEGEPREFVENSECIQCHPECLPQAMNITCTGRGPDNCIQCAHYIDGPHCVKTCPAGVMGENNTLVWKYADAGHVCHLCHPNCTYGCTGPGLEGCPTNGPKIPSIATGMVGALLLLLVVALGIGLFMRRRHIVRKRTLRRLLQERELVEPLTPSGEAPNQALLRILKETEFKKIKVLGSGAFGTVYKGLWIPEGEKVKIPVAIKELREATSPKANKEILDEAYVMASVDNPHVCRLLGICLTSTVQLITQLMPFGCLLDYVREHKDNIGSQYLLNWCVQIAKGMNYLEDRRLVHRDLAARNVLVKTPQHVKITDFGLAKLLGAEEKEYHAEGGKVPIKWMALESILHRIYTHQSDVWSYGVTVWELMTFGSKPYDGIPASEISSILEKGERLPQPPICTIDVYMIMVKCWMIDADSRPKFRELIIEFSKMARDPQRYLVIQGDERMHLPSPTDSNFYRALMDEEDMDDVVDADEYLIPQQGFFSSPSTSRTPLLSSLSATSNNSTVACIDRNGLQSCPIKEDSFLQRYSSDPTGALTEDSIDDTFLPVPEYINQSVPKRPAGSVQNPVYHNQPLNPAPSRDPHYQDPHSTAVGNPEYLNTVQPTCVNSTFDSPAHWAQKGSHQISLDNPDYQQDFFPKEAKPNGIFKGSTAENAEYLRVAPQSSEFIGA

## O=CN1CCN(c2ccc(/C=C3\C(=O)Nc4ccccc43)cc2)CC1 [compound 1, SU4984]
FGFR1 kinase [1]
  IC50: 10 to 20 µM
PDGFR
  inhibition of PDGFR kinase activity: inhibits
Insulin receptor (InsR)
  inhibition of InsR kinase activity: inhibits
EGFR [2]
  inhibition of EGFR kinase activity: does not inhibit

## Cc1c[nH]c(/C=C2\C(=O)Nc3ccccc32)c1CCC(=O)O [compound 2, SU5402]
FGFR1 kinase [1]
  IC50: 10 to 20 µM
PDGFR
  inhibition of PDGFR kinase activity: weak inhibitor
Insulin receptor (InsR)
  inhibition of InsR kinase activity: does not inhibit
EGFR [2]
  inhibition of EGFR kinase activity: does not inhibit

## CCN(CC)CCCCNc1ncc2cc(-c3cc(OC)cc(OC)c3)c(NC(=O)NC(C)(C)C)nc2n1 [compound 3, PD173074]
FGFR1 kinase [1]
  potency of FGFR1 inhibition: nanomolar potency
[3]
  IC50 for other kinases relative to FGFR1: ≥ 1000 fold

## CCOc1cc(/C=C2\NC(=S)NC2=O)ccc1OCCCOc1cc(C)cc(C)c1 [compound 29]
FGFR1 kinase [4]
  IC50 for inhibition of FGFR1 kinase: weak activity

## COCc1cc(/C=C2\NC(=S)NC2=O)ccc1OCCCOc1cc(C)cc(C)c1 [compound 30]
FGFR1 kinase [4]
  IC50 for inhibition of FGFR1 kinase: weak activity

## COc1ccc(-c2nc(=O)c3c4c(sc3[nH]2)CC(C)CC4)cc1OC (centres unmarked) [compound 35]
FGFR1 kinase [4]
  IC50 for inhibition of FGFR1 kinase: do not inhibit

## COc1cccc(-c2nc(=O)c3c4c(sc3[nH]2)CC(C)CC4)c1 (centres unmarked) [compound 36]
FGFR1 kinase [4]
  IC50 for inhibition of FGFR1 kinase: do not inhibit

## COc1cc(-c2nc(=O)c3c([nH]2)sc2cc(C(F)(F)F)ccc23)ccc1OCC(=O)O [compound 39]
FGFR1 kinase [4]
  IC50 for inhibition of FGFR1 kinase: eliminated activity

## COc1cc(-c2nc(=O)c3c([nH]2)sc2ccc(C)cc23)ccc1OCC(=O)O [compound 40]
EGFR [5]
  IC50: 2 µM
InsR
  IC50 InsR: does not inhibit; also recorded: no inhibition
